Reference: ChEMBL document CHEMBL1124794, “Synthesis, chemistry, and antineoplastic activity of alpha-halopyridinium salts: potential pyridone prodrugs of acylated vinylogous carbinolamine tumor inhibitors” (J Med Chem, 1990)
Each block holds one compound with its values, some of them ahead of it.

Columns and labels:
MX1 [1] = assay: In vivo activity against murine MX-1 tumor system at the dose of 37.5 mg/kg, activity expressed as body weight difference.; format: functional, Mus musculus
MX1 [2] = assay: In vivo activity against murine MX-1 tumor system at the dose of 150 mg/kg, activity expressed as TDS; 0/6; format: functional, Mus musculus
[3] = Effect of phosphate buffer on the hydrolysis of alpha Fluoropyridinium Moity at the concentration of 0.05M, pH 6.5, 25 degree C; format: ADME
Method in brief: (§1)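 α-Fluoropyridinium hydrolysis to pyridone in phosphate buffer at 0.02, 0.05 or 0.10 M, pH 6.5 or 8.0, ionic strength […] °C. Pyridinium UV absorbance maximum followed with time to give pseudo-first-order kobs and half-life.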

[4] = Effect of phosphate buffer on the hydrolysis of alpha Fluoropyridinium Moity at the concentration of 0.02M, pH 8.0, 25 degree C; format: ADME; method in brief: as §1
[5] = In vivo activity against murine M5076 tumor system at the dose of 50 mg/kg, activity expressed as %T/C.; format: functional, Mus musculus
[6] = Half life at the pH 7.0; format: ADME; conditions: buffer
Method in brief: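 Pyridinium-to-pyridone hydrolysis in 0.05 M phosphate buffer, ionic strength 0.25 M, 25 °C. pH set by meter. Loss of the pyridinium UV absorption maximum was followed over time to give pseudo-first-order k_obs and half-life.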

L1210 [7] = assay: In vivo activity against murine L1210 tumor system at the dose of 25 mg/kg, activity expressed as %T/C.; format: functional, Mus musculus
Method in brief: (§2)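 L1210 lymphocytic leukemia: ascitic fluid with ca. 10^6 cells injected ip into CD2F1 mice. Dosing started 24 h after inoculation and was repeated daily for five doses in total, from solutions or suspensions made fresh each day. Toxicity day survivors were scored on day 5. Body weight difference is day 5 minus day 1. %T/C is based on median survival time versus controls.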

[8] = Effect of Ionic strength (1.0M NaCl)on the hydrolysis of pyridinium Moity in 0.02 M buffer concentration, pH 7.4,25 degree C; format: ADME
Method in brief: (§3)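 Pyridinium salt in 0.02 M phosphate buffer, pH 7.4, 25 °C, with NaCl varied 0.10–1.0 M. Loss of the pyridinium chromophore's UV absorbance maximum (conversion to pyridone) followed over time. Pseudo-first-order kobs and half-life derived from that decay.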

MX1 [9] = assay: In vivo activity against murine MX-1 tumor system at the dose of 37.5 mg/kg, activity expressed as TDS; 4/6; format: functional, Mus musculus
[10] = In vivo activity against murine M5076 tumor system at the dose of 100 mg/kg, activity expressed as TDS; 6/10; format: functional, Mus musculus
Method in brief: (§4)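 M5076: ascitic fluid with ca. 10^6 cells inoculated ip into CD2F1 mice. Dosing started 24 h after inoculation and was then given every 4 days for four doses in total, from solutions or suspensions made fresh each day. Toxicity day survivors were scored on day 5. Body weight difference is day 14 minus day 1. %T/C is based on median survival time versus controls.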

[11] = Half life at the ionic strength 0.50 M NaCl; format: ADME; method in brief: as §3
P388 [12] = assay: In vivo activity against P388 Lymphocytic Leukemia in CD2F1 mice at the dose of 25 mg/kg, activity expressed as body weight difference; format: functional, Mus musculus
Method in brief: (§5)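 CD2F1 mice were inoculated with ascitic fluid holding ca. 10^6 P388 cells. Drug was given daily from 24 h after inoculation, from solutions or suspensions made fresh each day, some as a saline suspension. TDS is survivors/initial animals on day 5. BWD is body weight on day 5 minus day 1. %T/C compares median survival of treated and control mice.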

L1210 [13] = assay: In vivo activity against murine L1210 tumor system at the dose of 50 mg/kg, activity expressed as body weight difference; format: functional, Mus musculus; method in brief: as §2
P388 [14] = assay: In vivo activity against P388 Lymphocytic Leukemia in CD2F1 mice at the dose of 100 mg/kg, activity expressed as body weight difference; T-C; format: functional, Mus musculus; method in brief: as §5
[15] = In vivo activity against murine M5076 tumor system at the dose of 166.7 mg/kg, activity expressed as body weight difference; T-C; format: functional, Mus musculus; method in brief: as §4
L1210 [16] = assay: In vivo activity against murine L1210 tumor system at the dose of 100 mg/kg, activity expressed as TDS; 6/6; format: functional, Mus musculus; method in brief: as §2
L1210 [17] = assay: In vivo activity against murine L1210 tumor system at the dose of 21.6 mg/kg, activity expressed as KE; format: functional, Mus musculus; method in brief: as §2
L1210 [18] = assay: In vivo activity against murine L1210 tumor system at the dose of 60 mg/kg, activity expressed as TDS; 6/6; format: functional, Mus musculus; method in brief: as §2
[19] = In vivo activity against murine M5076 tumor system at the dose of 21.6 mg/kg, activity expressed as TDS; 10/10; format: functional, Mus musculus; method in brief: as §4
[20] = In vivo activity against murine M5076 tumor system at the dose of 100 mg/kg, activity expressed as KE; format: functional, Mus musculus; method in brief: as §4
[21] = In vivo activity against murine M5076 tumor system at the dose of 100 mg/kg, activity expressed as %T/C; 10/10.; format: functional, Mus musculus; method in brief: as §4
[22] = Effect of pH on carbamate hydrolysis in 0.05 M buffer concentration at the pH 9.0, 25 degree C.; format: ADME
Method in brief: (§6)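 Bis-carbamate in acetonitrile–water (1:1; buffer added to a 0.5 mg/mL acetonitrile solution), 0.05 M buffer, ionic strength 0.136 (KCl), 25 ± 0.1 °C. Buffers: phosphate pH 2.0; citrate pH 3.0–3.5; succinate pH 4.0; acetate pH 5.0; phosphate pH 6.0–8.0; borate pH 9.0; carbonate pH 10.0. HPLC bis-carbamate peak-area loss, ln(area0/areat) vs time slope = kobs. Duplicates averaged.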

P388 [23] = assay: In vivo activity against P388 Lymphocytic Leukemia in CD2F1 mice at the dose of 100 mg/kg, activity expressed as KE; format: functional, Mus musculus
[24] = Half life at the pH 9.0; format: ADME; conditions: buffer
Method in brief: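 Bis-carbamate hydrolysis in acetonitrile–water (1:1) with 0.05 M borate buffer (boric acid–NaOH), pH 9.0, ionic strength 0.136 adjusted with KCl, 25 °C, thermostated. Loss of the bis-carbamate peak area was tracked by HPLC. k_obs is the slope of ln(area0/areat) vs time. Values are averages of two determinations.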

L1210 [25] = assay: In vivo activity against murine L1210 tumor system at the dose of 36 mg/kg, activity expressed as KE; format: functional, Mus musculus; method in brief: as §2
L1210 [26] = assay: In vivo activity against murine L1210 tumor system at the dose of 100 mg/kg, activity expressed as %T/C.; format: functional, Mus musculus
Method in brief: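 CD2F1 mice received ca. 10^6 L1210 cells in ascitic fluid ip. Treatment started 24 h after inoculation and was given daily for five doses in total. %T/C compares median survival time of treated and control animals.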

[27] = Effect of pH on carbamate hydrolysis in 0.05 M buffer concentration at the pH 3.5, 25 degree C.; format: ADME; method in brief: as §6
P388 [28] = assay: In vivo activity against P388 Lymphocytic Leukemia in CD2F1 mice at the dose of 12.5 mg/kg, activity expressed as body weight difference; T-C; format: functional, Mus musculus; method in brief: as §5
L1210 [29] = assay: In vivo activity against murine L1210 tumor system at the dose of 100 mg/kg, activity expressed as KE; format: functional, Mus musculus
[30] = In vivo activity against murine M5076 tumor system at the dose of 100 mg/kg, activity expressed as %T/C.; format: functional, Mus musculus; method in brief: as §4
[31] = In vivo activity against murine M5076 tumor system at the dose of 21.6 mg/kg, activity expressed as %T/C.; format: functional, Mus musculus; method in brief: as §4
[32] = Half life at the pH 3.0; format: ADME; conditions: buffer; method in brief: as §6

K obs [3]: 0.0072 min⁻¹ | K obs [4]: 0.0132 min⁻¹ | half-life [6]: 33.8 min | K obs [8]: 0.007 min⁻¹ | half-life [11]: 63.2 min
Structure (SMILES): CC(C)NC(=O)OCc1c(COC(=O)NC(C)C)c(-c2cc[n+](C)c(F)c2)n2c1CCC2.[I-]
BWD (MX1 [1]): 0.3 g | TDS (MX1 [2]): 0 | T/C [5]: 118% | T/C (L1210 [7]): 118% | TDS (MX1 [9]): 4 | TDS [10]: 6 | BWD (P388 [12]): -1 g | BWD (L1210 [13]): -0.8 g

K obs [22]: 0.0129 min⁻¹ | half-life [24]: 54 min | K obs [27]: 0.0214 min⁻¹ | half-life [32]: 22.8 min
Structure (SMILES): CC(C)NC(=O)OCc1c(COC(=O)NC(C)C)c(-c2ccn(C)c(=O)c2)n2c1CCC2
BWD (P388 [14]): -1.8 g | BWD [15]: -5.8 g | TDS (L1210 [16]): 6 | KE (L1210 [17]): -0.86 | TDS (L1210 [18]): 6 | TDS [19]: 10 | KE [20]: -1.49 | TDS [21]: 10 | KE (P388 [23]): 0.69 | KE (L1210 [25]): -0.86 | T/C (L1210 [26]): 146% | BWD (P388 [28]): -0.1 g | KE (L1210 [29]): -0.22 | T/C [30]: 122% | T/C [31]: 107%
